Data set [1] can be described thus: melting temperature; fluorescence melt of hairpins on a sequencing array, two-state fit, raised by 9.35 °C to match UV melts. The settings on record: sodium 0.088 M. In outline: (§1)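 Bootstrapped two-state fits yielded melting temperature and folding enthalpy for library hairpins. Cy3 fluorescence, with annealed Cy3 and quencher oligos, was imaged on a sequenced MiSeq flow cell in 50 mM Na-HEPES pH 8.0, 25 mM NaCl in 2.5 °C steps up to 60 °C, and normalised to pre-quench Cy3 and to control constructs. Four replicates were combined by inverse variance, and fitted temperatures were raised by 9.35 °C to match UV melts.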

Data set [2] can be described thus: folding enthalpy; higher = less favourable; fluorescence melt of hairpins on a sequencing array, two-state fit. The settings on record: sodium 0.088 M. Summed up:
as §1

Consider GCTGCGACGAAAGTCAGC (((..(((....)))))), for which the Tm in data set [1] was found to be 51.4 °C. Also, the folding enthalpy in data set [2] was -13.4 kcal/mol.

On to GCTGCGCGAAAGCACCGC ((.(.((....)).).)), for which the Tm in data set [1] amounted to 41.3 °C. The folding enthalpy in data set [2] was -21.4 kcal/mol.

GCTGCGCGAAAGCCTAGC (((..((....))..))): in data set [1], the Tm is 42.4 °C. Besides, the folding enthalpy in data set [2] is -15.7 kcal/mol.

On to GCTGCGCGAAAGCTCAGC ((((.((....)).)))), for which the Tm in data set [1] turned out to be 64.4 °C. Moreover, the folding enthalpy in data set [2] is -35.4 kcal/mol.

As to GCTGCTGCGAAAGCAAGC (((..(((....)))))), in data set [1], the Tm came to 54.1 °C. Also, the folding enthalpy in data set [2] is -11.7 kcal/mol.

Regarding GCTGCTGGAAACAGTGGC ((..(((....)))..)), the Tm in data set [1] was 47.6 °C. Also, the folding enthalpy in data set [2] is -40.2 kcal/mol.

Consider GCTGCTGGAAACGGTAGC (((.(.(....).).))), for which the Tm in data set [1] was 41.3 °C. Also, the folding enthalpy in data set [2] is -31.3 kcal/mol.

On to GCTGGAGGAAACTCTGGC ((..(((....)))..)), for which the Tm in data set [1] turned out to be 41.6 °C. Moreover, in data set [2], the folding enthalpy is -28 kcal/mol.

GCTGGCCGAAAGGCAGC (((.(((....)))))): the Tm in data set [1] was found to be 65.8 °C. Moreover, the folding enthalpy in data set [2] is -20.6 kcal/mol.

For GCTGGCCGAAAGGCGAGC (((.(((....))).))), the Tm in data set [1] turned out to be 66.5 °C. Also, the folding enthalpy in data set [2] was -26.3 kcal/mol.

Turning to GCTGGCGAAAGCCACAGC ((((((....)))..))), the Tm in data set [1] was 49.5 °C. The folding enthalpy in data set [2] was -13.9 kcal/mol.

For the sequence GCTGGCGAAAGCCAGAGC ((((((....)))..))), the Tm in data set [1] amounted to 63.3 °C. In addition, in data set [2], the folding enthalpy was -9.92 kcal/mol.

Turning to GCTGGCGAAAGCCTAAGC ((((((....)))..))), the Tm in data set [1] was determined as 51.5 °C. Besides, the folding enthalpy in data set [2] was -16.5 kcal/mol.

With GCTGGCGGAAACGTCAGC ((((.((....)).)))), the Tm in data set [1] amounted to 61.2 °C. Besides, the folding enthalpy in data set [2] is -43.2 kcal/mol.

Turning to GCTGGGAAACCAGC (((((....))))), the Tm in data set [1] was 65.4 °C. For the same sequence, the folding enthalpy in data set [2] is -29.9 kcal/mol.

As for GCTGGGACGAAAGTCAGC (((..(((....)))))), the Tm in data set [1] turned out to be 46.3 °C. In data set [2], the folding enthalpy is -19.3 kcal/mol.

With GCTGGGCGAAAGCACTGC ((.(.((....)).).)), the Tm in data set [1] was 61.3 °C. For the same sequence, the folding enthalpy in data set [2] is -29.4 kcal/mol.

As for GCTGGGCGAAAGCCCCGC ((.((((....)))).)), in data set [1], the Tm stood at 58.5 °C. Besides, in data set [2], the folding enthalpy is -16.1 kcal/mol.

Turning to GCTGGGCGAAAGCCTGGC ((..(((....)))..)), the Tm in data set [1] was determined as 60.9 °C. Besides, the folding enthalpy in data set [2] is -24.5 kcal/mol.

For the sequence GCTGGGCGAAAGCGAAGC (((..((....))..))), the Tm in data set [1] was determined as 47.5 °C. Also, the folding enthalpy in data set [2] is -20 kcal/mol.

GCTGGGCGAAAGCTGAGC (((..((....))..))): in data set [1], the Tm is 49.3 °C. Further, the folding enthalpy in data set [2] was -21 kcal/mol.

As to GCTGGGGAAACCCAGC ((((((....)))))), the Tm in data set [1] worked out at 69.3 °C. The folding enthalpy in data set [2] is -37.5 kcal/mol.

In the case of GCTGGTCGAAAGACTAGC (((.(((....))).))), the Tm in data set [1] is 57.6 °C. The folding enthalpy in data set [2] is -43.2 kcal/mol.

In the case of GCTGGTGGAAACACCGGC ((.((((....)))).)), in data set [1], the Tm turned out to be 62.6 °C. Further, the folding enthalpy in data set [2] was -36.1 kcal/mol.

Consider GCTGGTGGAAACGCTAGC (((.(.(....).).))), for which the Tm in data set [1] was found to be 41.2 °C. In data set [2], the folding enthalpy was -26.8 kcal/mol.

Take GCTGTAGCGAAAGCTAGC (((..(((....)))))): in data set [1], the Tm came out at 46.4 °C. For the same sequence, the folding enthalpy in data set [2] is -14 kcal/mol.

As for GCTGTAGGAAACTGCAGC ((((.((....)).)))), in data set [1], the Tm was 52.6 °C. For the same sequence, the folding enthalpy in data set [2] is -43.3 kcal/mol.

For the sequence GCTGTAGGAAACTGTAGC (((..((....))..))), the Tm in data set [1] stood at 29.2 °C. Moreover, the folding enthalpy in data set [2] was -11.7 kcal/mol.

Take GCTGTATCGAAAGATAGC (((..(((....)))))): in data set [1], the Tm was 33.7 °C. In addition, in data set [2], the folding enthalpy is -18.4 kcal/mol.

For the sequence GCTGTCGAAAGACAAAGC ((((((....)))..))), the Tm in data set [1] amounted to 48.9 °C. Besides, the folding enthalpy in data set [2] is -23.9 kcal/mol.

As to GCTGTCGAAAGACCAAGC ((((((....)))..))), the Tm in data set [1] was 38.9 °C. Besides, the folding enthalpy in data set [2] was -19.5 kcal/mol.

Take GCTGTCGAAAGACGAAGC ((((((....)))..))): the Tm in data set [1] is 44.3 °C. Besides, the folding enthalpy in data set [2] is -18.4 kcal/mol.

Regarding GCTGTCGGAAACGACGGC ((.((((....)))).)), the Tm in data set [1] was 64 °C. Moreover, the folding enthalpy in data set [2] was -34.2 kcal/mol.

On to GCTGTCGGAAACGATGGC ((..(((....)))..)), for which, in data set [1], the Tm worked out at 47.8 °C. In addition, the folding enthalpy in data set [2] is -33.5 kcal/mol.

For the sequence GCTGTCGGAAACGGCAGC ((((.((....)).)))), in data set [1], the Tm came to 63 °C. Further, the folding enthalpy in data set [2] was -47.7 kcal/mol.

In the case of GCTGTGCGAAAGCACTGC ((.((((....)))).)), the Tm in data set [1] is 68.1 °C. Further, the folding enthalpy in data set [2] is -24.1 kcal/mol.

For GCTGTGCGAAAGCCAAGC (((..((....))..))), the Tm in data set [1] was 46.2 °C. Moreover, the folding enthalpy in data set [2] is -19.2 kcal/mol.
